Test results: ChEMBL document CHEMBL1961794, “Regulation of circadian behaviour and metabolism by synthetic REV-ERB agonists” (Nature, 2012)
Calls of active or inactive are those of the source. The rule behind the calls is not given here.

Key:
[1] = target: Nuclear receptor subfamily 6 group A member 1 (Homo sapiens) (UniProt Q15406); test: Effect on GCNF(NR6A1) dependent reporter activity in HEK293 cells at 20 uM; format: cell-based
Procedure, shortened: (§1)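 Specificity panel covering all 48 human nuclear receptors. HEK293 cells cotransfected with Gal4 DNA-binding domain–nuclear receptor fusions and a luciferase reporter. Compound tested at a single 20 μM concentration. Mean ± s.e.m., n=3.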

[2] = target: Progesterone receptor (Homo sapiens) (UniProt P06401); test: Effect on PGR(NR3C3) dependent reporter activity in HEK293 cells at 20 uM; format: cell-based; procedure, shortened: as §1
[3] = Plasma concentration after 1 hour at 10mg/kg ip dose (10mg/ml suspension in 10%DMSO/10%Tween80); format: ADME, organism-based; details: mouse, read-out: Conc_plasma
Procedure, shortened: (§2)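 Mice received a single 10 mg/kg i.p. dose as a 10 mg/ml suspension in DMSO/Tween80/water (10/10/80). Plasma was sampled at 1, 2, 4 and 8 h post-injection and drug concentration reported in μM. Mean ± s.e.m., n=3.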

[4] = target: Oxysterols receptor LXR-beta (Homo sapiens) (UniProt P55055); test: Effect on LXRB(NR1H2) dependent reporter activity in HEK293 cells at 20 uM; format: cell-based; procedure, shortened: as §1
[5] = target: Retinoic acid receptor RXR-gamma (Homo sapiens) (UniProt P48443); test: Effect on RXRG(NR2B3) dependent reporter activity in HEK293 cells at 20 uM; format: cell-based; procedure, shortened: as §1
[6] = Plasma concentration after 8 hours at 100mg/kg ip dose (10mg/ml solution in 15% Cremophor); format: ADME, organism-based; details: mouse, read-out: Conc_plasma
Procedure, shortened: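 Single 100 mg/kg i.p. dose given to mice as a 10 mg/ml solution in 15% Cremophor. Plasma drug concentration (μM) was measured at 2 and 8 h post-injection. Mean ± s.e.m., n=3.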

[7] = target: Steroidogenic factor 1 (Homo sapiens) (UniProt Q13285); test: Effect on SF1(NR5A1) dependent reporter activity in HEK293 cells at 20 uM; format: cell-based; procedure, shortened: as §1
Chain of Steroidogenic factor 1 (Homo sapiens) (Q13285 whole entry): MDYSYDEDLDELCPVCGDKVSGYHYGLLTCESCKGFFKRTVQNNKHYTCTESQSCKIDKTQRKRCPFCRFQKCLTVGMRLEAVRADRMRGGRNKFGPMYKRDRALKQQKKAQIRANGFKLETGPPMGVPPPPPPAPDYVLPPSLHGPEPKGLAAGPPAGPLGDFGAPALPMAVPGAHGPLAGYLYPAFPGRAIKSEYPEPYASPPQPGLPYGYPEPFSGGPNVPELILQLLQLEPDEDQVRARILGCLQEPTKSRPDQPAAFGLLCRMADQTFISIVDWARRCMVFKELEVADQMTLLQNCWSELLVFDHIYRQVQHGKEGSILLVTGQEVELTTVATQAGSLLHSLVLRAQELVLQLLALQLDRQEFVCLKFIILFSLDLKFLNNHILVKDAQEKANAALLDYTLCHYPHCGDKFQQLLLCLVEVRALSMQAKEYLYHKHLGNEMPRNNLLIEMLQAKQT

[8] = target: COUP transcription factor 2 (Homo sapiens) (UniProt P24468); test: Effect on TFCOUP2(NR2F2) dependent reporter activity in HEK293 cells at 20 uM; format: cell-based
Procedure, shortened: (§3)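 Cotransfection assay in HEK293 cells with Gal4 DNA-binding domain–nuclear receptor fusions, covering a panel of all 48 human nuclear receptors. Compounds were tested at 20 μM, with reporter luciferase as the read-out. Mean ± s.e.m., n=3.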

Mus musculus = test: Decreased expression of REV-ERB responsive gene Srebf1 in mouse liver after 6 days at 100 mg/kg; format: functional, organism-based; parameters: dose 100 mg/kg
[9] = target: Androgen receptor (Homo sapiens) (UniProt P10275); test: Effect on AR(NR3C4) dependent reporter activity in HEK293 cells at 20 uM; format: cell-based; procedure, shortened: as §1
[10] = target: Nuclear receptor ROR-beta (Homo sapiens) (UniProt Q92753); test: Effect on RORB(NR1F2) dependent reporter activity in HEK293 cells at 20 uM
[11] = target: Nuclear receptor subfamily 4 group A member 3 (Homo sapiens) (UniProt Q92570); test: Effect on NOR1(NR4A3) dependent reporter activity in HEK293 cells at 20 uM; format: cell-based; procedure, shortened: as §1
[12] = target: Nuclear receptor subfamily 1 group D member 1 (Homo sapiens) (UniProt P20393); test: Recruitment of co-repressor NcoR1 to REV-ERB-alpha; format: functional
Procedure, shortened: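 Biochemical corepressor-interaction assay using Luminex bead technology, measuring compound-dependent recruitment of an NCoR CoRNR box peptide to REV-ERBα. Mean ± s.e.m., n=3.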

[13] = target: COUP transcription factor 1 (Homo sapiens) (UniProt P10589); test: Effect on TFCOUP1(NR2F1) dependent reporter activity in HEK293 cells at 20 uM; format: cell-based; procedure, shortened: as §3
[14] = target: Thyroid hormone receptor beta (Homo sapiens) (UniProt P10828); test: Effect on THRB(NR1A2) dependent reporter activity in HEK293 cells at 20 uM; format: cell-based; procedure, shortened: as §3
[15] = target: Nuclear receptor subfamily 4immunitygroup A member 1 (Homo sapiens) (UniProt P22736); test: Effect on GFRP1(NR4A1) dependent reporter activity in HEK293 cells at 20 uM; format: cell-based; procedure, shortened: as §1
Chain of Nuclear receptor subfamily 4immunitygroup A member 1 (Homo sapiens) (P22736 whole entry): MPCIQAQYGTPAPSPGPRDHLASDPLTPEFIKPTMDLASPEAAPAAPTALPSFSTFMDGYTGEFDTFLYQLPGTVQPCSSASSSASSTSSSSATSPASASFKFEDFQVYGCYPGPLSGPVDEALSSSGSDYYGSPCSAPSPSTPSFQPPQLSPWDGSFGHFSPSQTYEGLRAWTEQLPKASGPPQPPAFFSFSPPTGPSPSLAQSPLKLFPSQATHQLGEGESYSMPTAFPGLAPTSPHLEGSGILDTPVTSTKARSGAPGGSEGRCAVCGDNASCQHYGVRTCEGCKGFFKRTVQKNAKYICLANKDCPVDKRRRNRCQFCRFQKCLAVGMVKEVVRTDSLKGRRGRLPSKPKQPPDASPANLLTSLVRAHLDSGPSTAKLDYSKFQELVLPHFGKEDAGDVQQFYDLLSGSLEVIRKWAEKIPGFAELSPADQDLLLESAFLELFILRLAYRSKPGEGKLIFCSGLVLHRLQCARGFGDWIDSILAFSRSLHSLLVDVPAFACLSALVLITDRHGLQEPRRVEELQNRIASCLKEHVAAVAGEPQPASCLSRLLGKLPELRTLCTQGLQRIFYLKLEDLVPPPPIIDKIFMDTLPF

[16] = target: Bile acid receptor (Homo sapiens) (UniProt Q96RI1); test: Effect on BAR(NR1H4) dependent reporter activity in HEK293 cells at 20 uM; format: cell-based; procedure, shortened: as §1
Chain of Bile acid receptor (Homo sapiens) (Q96RI1 whole entry): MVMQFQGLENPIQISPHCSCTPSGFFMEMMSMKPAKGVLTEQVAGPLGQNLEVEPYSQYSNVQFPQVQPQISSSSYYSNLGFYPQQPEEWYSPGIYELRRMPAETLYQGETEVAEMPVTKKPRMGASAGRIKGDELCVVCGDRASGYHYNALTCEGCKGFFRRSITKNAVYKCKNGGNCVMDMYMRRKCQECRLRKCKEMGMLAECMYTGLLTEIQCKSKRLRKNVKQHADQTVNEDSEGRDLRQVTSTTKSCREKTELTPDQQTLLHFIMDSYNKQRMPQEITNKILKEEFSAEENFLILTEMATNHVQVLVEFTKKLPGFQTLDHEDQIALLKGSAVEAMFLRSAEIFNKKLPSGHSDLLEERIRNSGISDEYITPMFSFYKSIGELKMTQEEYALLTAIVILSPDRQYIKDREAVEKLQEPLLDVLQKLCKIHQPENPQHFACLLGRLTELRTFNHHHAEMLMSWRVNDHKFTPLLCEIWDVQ

[17] = target: Glucocorticoid receptor (Homo sapiens) (UniProt P04150); test: Effect on GCR(NR3C1) dependent reporter activity in HEK293 cells at 20 uM; format: cell-based; procedure, shortened: as §1
Chain of Glucocorticoid receptor (Homo sapiens) (P04150 whole entry): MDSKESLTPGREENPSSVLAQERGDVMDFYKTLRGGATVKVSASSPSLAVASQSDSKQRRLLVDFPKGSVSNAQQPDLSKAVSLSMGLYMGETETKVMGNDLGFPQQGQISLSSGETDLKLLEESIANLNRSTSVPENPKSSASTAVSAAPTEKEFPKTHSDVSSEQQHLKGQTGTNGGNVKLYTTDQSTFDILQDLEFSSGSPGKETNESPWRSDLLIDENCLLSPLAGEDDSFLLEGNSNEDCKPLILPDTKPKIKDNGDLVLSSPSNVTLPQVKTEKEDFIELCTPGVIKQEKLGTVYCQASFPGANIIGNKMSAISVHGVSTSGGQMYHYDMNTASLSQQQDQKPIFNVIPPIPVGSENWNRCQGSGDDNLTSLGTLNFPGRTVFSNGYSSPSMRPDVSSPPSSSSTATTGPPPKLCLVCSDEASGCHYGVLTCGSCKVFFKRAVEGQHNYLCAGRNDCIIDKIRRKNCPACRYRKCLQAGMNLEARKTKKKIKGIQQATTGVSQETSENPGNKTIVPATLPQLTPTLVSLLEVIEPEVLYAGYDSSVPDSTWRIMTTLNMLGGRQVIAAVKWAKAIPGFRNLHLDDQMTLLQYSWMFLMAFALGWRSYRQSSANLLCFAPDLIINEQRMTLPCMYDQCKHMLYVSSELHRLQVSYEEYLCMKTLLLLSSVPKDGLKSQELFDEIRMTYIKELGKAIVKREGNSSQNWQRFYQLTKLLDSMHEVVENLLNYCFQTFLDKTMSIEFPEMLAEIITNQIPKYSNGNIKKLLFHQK

[18] = target: Peroxisome proliferator-activated receptor delta (Homo sapiens) (UniProt Q03181); test: Effect on PPARD(NR1C2) dependent reporter activity in HEK293 cells at 20 uM; format: cell-based; procedure, shortened: as §1
Chain of Peroxisome proliferator-activated receptor delta (Homo sapiens) (Q03181 whole entry): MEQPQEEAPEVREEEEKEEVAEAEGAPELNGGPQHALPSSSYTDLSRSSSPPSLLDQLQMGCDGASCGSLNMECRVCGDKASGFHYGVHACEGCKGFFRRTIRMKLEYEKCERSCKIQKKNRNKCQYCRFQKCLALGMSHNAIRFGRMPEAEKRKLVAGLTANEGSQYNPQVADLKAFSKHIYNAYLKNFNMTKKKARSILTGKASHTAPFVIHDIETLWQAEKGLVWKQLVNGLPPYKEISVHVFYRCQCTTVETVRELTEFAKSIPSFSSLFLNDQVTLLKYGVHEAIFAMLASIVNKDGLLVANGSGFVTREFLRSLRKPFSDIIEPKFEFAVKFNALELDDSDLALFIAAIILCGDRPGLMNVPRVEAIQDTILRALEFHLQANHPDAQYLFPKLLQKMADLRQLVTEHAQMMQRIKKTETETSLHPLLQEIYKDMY

[19] = target: Nuclear receptor subfamily 4 group A member 2 (Homo sapiens) (UniProt P43354); test: Effect on NURR1(NR4A2) dependent reporter activity in HEK293 cells at 20 uM; format: cell-based; procedure, shortened: as §1
[20] = Brain concentration after 8 hours at 10mg/kg ip dose (10mg/ml suspension in 10%DMSO/10%Tween80); format: ADME, organism-based; details: mouse
Procedure, shortened: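 Mice given a single 10mg/kg i.p. dose as a 10mg/ml suspension in 10/10/80 DMSO/Tween80/water. Brain levels (μM) measured at 2h and 8h post injection, with plasma sampled at 1, 2, 4 and 8h. Mean ± s.e.m., n=3.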

[21] = target: Nuclear receptor ROR-alpha (Homo sapiens) (UniProt P35398); test: Effect on RORA(NR1F1) dependent reporter activity in HEK293 cells at 20 uM; format: cell-based; procedure, shortened: as §1
[22] = target: Nuclear receptor subfamily 0 group B member 1 (Homo sapiens) (UniProt P51843); test: Effect on DAX1(NR0B1) dependent reporter activity in HEK293 cells at 20 uM; format: cell-based; procedure, shortened: as §1
[23] = target: Peroxisome proliferator-activated receptor alpha (Homo sapiens) (UniProt Q07869); test: Effect on PPARA(NR1C1) dependent reporter activity in HEK293 cells at 20 uM; format: cell-based; procedure, shortened: as §1
[24] = target: Nuclear receptor subfamily 2 group C member 1 (Homo sapiens) (UniProt P13056); test: Effect on TR2(NR2C1) dependent reporter activity in HEK293 cells at 20 uM; format: cell-based; procedure, shortened: as §3
[25] = target: Photoreceptor-specific nuclear receptor (Homo sapiens) (UniProt Q9Y5X4); test: Effect on PNR(NR2E3) dependent reporter activity in HEK293 cells at 20 uM; format: cell-based; procedure, shortened: as §1
Chain of Photoreceptor-specific nuclear receptor (Homo sapiens) (Q9Y5X4 whole entry): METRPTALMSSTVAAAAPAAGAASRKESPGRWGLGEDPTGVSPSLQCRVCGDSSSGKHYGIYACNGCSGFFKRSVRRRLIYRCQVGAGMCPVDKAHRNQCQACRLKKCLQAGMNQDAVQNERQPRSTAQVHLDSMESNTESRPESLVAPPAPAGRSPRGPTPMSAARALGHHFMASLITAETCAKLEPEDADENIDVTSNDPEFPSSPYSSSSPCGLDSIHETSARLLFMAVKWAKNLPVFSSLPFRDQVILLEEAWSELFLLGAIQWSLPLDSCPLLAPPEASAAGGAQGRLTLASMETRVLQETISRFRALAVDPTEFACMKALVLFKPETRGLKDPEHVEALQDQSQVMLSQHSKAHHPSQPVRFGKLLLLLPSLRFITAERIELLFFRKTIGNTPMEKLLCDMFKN

[26] = target: Mineralocorticoid receptor (Homo sapiens) (UniProt P08235); test: Effect on MCR(NR3C2) dependent reporter activity in HEK293 cells at 20 uM; format: cell-based; procedure, shortened: as §1
[27] = Plasma concentration after 4 hours at 10mg/kg ip dose (10mg/ml suspension in 10%DMSO/10%Tween80); format: ADME, organism-based; details: mouse, read-out: Conc_plasma; procedure, shortened: as §2
[28] = target: Retinoic acid receptor RXR-beta (Homo sapiens) (UniProt P28702); test: Effect on RXRB(NR2B2) dependent reporter activity in HEK293 cells at 20 uM; format: cell-based; procedure, shortened: as §1
Chain of Retinoic acid receptor RXR-beta (Homo sapiens) (P28702 whole entry): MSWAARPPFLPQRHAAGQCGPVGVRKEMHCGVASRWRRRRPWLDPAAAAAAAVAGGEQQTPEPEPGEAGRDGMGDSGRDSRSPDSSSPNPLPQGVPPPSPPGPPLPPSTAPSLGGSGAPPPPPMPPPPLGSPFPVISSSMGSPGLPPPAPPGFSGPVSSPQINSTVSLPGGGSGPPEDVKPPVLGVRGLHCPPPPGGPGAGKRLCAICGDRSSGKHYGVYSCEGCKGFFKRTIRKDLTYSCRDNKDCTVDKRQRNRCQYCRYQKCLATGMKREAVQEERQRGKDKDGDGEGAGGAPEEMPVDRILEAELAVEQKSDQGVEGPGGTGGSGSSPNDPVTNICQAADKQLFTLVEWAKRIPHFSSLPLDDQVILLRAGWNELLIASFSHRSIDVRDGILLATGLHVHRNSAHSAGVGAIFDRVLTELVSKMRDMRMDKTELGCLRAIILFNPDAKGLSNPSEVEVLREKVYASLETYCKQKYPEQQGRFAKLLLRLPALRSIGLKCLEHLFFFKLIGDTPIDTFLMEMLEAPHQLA

[29] = target: Estrogen receptor (Homo sapiens) (UniProt P03372); test: Effect on ESR1(NR3A1) dependent reporter activity in HEK293 cells at 20 uM; format: cell-based; procedure, shortened: as §1
Chain of Estrogen receptor (Homo sapiens) (P03372 whole entry): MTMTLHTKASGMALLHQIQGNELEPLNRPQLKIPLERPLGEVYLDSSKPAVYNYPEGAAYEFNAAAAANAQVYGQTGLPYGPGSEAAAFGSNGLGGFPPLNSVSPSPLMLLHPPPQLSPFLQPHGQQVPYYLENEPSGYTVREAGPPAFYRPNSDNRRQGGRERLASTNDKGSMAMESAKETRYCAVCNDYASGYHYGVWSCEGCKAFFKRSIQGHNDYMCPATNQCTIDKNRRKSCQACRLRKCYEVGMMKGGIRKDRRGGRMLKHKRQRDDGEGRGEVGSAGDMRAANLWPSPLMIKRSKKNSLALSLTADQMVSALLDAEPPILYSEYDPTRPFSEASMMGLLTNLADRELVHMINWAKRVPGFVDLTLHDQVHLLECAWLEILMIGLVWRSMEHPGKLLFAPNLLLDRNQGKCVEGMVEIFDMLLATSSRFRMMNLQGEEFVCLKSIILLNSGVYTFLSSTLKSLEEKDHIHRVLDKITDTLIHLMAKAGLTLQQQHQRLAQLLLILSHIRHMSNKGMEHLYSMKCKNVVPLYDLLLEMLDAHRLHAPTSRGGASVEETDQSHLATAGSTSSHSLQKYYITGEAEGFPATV

Chain of Nuclear receptor subfamily 6 group A member 1 (Homo sapiens) (Q15406 whole entry, the tested form may be a part): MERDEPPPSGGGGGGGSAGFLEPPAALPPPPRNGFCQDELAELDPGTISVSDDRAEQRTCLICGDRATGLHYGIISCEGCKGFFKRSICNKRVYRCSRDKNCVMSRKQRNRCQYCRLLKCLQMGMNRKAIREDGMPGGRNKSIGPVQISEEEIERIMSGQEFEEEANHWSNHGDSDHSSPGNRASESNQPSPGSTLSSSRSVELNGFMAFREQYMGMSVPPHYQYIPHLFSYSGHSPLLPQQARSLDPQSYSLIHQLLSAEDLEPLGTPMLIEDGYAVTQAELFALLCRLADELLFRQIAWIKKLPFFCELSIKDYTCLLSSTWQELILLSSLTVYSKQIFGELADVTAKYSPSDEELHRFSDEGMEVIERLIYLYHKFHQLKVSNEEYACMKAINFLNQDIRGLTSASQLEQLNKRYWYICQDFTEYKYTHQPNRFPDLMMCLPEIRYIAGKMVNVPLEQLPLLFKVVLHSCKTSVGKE

## CCOC(=O)N1CCC(CN(Cc2ccc(Cl)cc2)Cc2ccc([N+](=O)[O-])s2)C1 (stereo not given) [SR9009]
[1]
  inhibition: inactive
[2]
  inhibition: inactive
[3]
  concentration at 1 h: 1400 nM
[4]
  inhibition: inactive
[5]
  inhibition: inactive
[6]
  concentration at 8 h: 1500 nM
[7]
  inhibition: inactive
[8]
  inhibition: inactive
Mus musculus
  Reduced_Srebf1_gene_exp: Active
[9]
  inhibition: inactive
[10]
  inhibition: inactive
[11]
  inhibition: inactive
[12]
  NcoR1_recruitment: Dose-dependent effect
[13]
  inhibition: inactive
[14]
  inhibition: inactive
[15]
  inhibition: inactive
[16]
  inhibition: inactive
[17]
  inhibition: inactive
[18]
  inhibition: inactive
[19]
  inhibition: inactive
[20]; brain, read-out: Conc_brain
  concentration at 8 h: 110 nM
[21]
  inhibition: inactive
[22]
  inhibition: inactive
[23]
  inhibition: inactive
[24]
  inhibition: inactive
[25]
  inhibition: inactive
[26]
  inhibition: inactive
[27]
  concentration at 4 h: 220 nM
[28]
  inhibition: inactive
[29]
  inhibition: inactive

## CCCCCNC(=O)N1CCC(CN(Cc2ccc(Cl)cc2)Cc2ccc([N+](=O)[O-])s2)C1 (stereo not given) [SR9011]
[1]
  inhibition: inactive
[2]
  inhibition: inactive
[3]
  concentration at 1 h: 1550 nM
[4]
  inhibition: inactive
[5]
  inhibition: inactive
[6]
  concentration at 8 h: 740 nM
[7]
  inhibition: inactive
[8]
  inhibition: inactive
Mus musculus
  Reduced_Srebf1_gene_exp: Active
[9]
  inhibition: inactive
[10]
  inhibition: inactive
[11]
  inhibition: inactive
[12]
  NcoR1_recruitment: Dose-dependent effect
[13]
  inhibition: inactive
[14]
  inhibition: inactive
[15]
  inhibition: inactive
[16]
  inhibition: inactive
[17]
  inhibition: inactive
[18]
  inhibition: inactive
[19]
  inhibition: inactive
[20]; in vivo, 8 h
  Conc_brain: Not Detected
[21]
  inhibition: inactive
[22]
  inhibition: inactive
[23]
  inhibition: inactive
[24]
  inhibition: inactive
[25]
  inhibition: inactive
[26]
  inhibition: inactive
[27]
  concentration at 4 h: 110 nM
[28]
  inhibition: inactive
[29]
  inhibition: inactive
